Data: ChEMBL document CHEMBL1127368, “Selective kappa-opioid agonists: synthesis and structure-activity relationships of piperidines incorporating on oxo-containing acyl group” (J Med Chem, 1994)

Assays:
Mus musculus [1] = assay: Tested for in vivo antinociceptive activity in mouse abdominal constriction assay; type: functional; conditions: Abdomen
Method in brief: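 Mice of 20-35 g. Abdominal constriction induced with phenyl-p-benzoquinone. Ten animals per dose. ED50 with 95% confidence intervals obtained by regression analysis.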

[2] = target: Kappa-type opioid receptor (Mus musculus, UniProt P33534); assay: Evaluated for the binding affinity at kappa receptor
Chain of Kappa-type opioid receptor (P33534 whole entry): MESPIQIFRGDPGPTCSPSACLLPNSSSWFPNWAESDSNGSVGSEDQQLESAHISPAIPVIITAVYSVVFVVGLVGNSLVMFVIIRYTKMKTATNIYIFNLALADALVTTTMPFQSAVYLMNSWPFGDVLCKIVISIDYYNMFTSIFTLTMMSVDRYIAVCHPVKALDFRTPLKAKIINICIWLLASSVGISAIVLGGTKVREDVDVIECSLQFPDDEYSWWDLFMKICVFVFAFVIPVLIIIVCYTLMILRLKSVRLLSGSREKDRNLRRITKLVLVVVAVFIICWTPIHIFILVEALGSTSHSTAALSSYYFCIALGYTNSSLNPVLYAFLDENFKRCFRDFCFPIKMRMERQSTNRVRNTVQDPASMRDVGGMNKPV

Mus musculus [3] = assay: Tested for in vivo antinociceptive activity in mouse tail-flick assay; type: functional
Method in brief: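 Tail-flick antinociception in mice of 20-35 g. Ten animals per dose. ED50 with 95% confidence intervals obtained by probit analysis.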

Mus musculus [4] = assay: Tested for in vivo locomotor impairment/sedation in mouse rotarod test; type: functional
Method in brief: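 Locomotor impairment/sedation measured on a rotarod in mice of 20-35 g. Ten animals per dose. ED50 with 95% confidence intervals obtained by regression analysis.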

Rattus norvegicus [5] = assay: Tested for in vivo antinociceptive activity in rat abdominal constriction; type: functional; conditions: Abdomen
Method in brief: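 Male SD rats, 180-350 g. Abdominal constriction induced with phenyl-p-benzoquinone. Ten animals per dose. ED50 with 95% confidence intervals obtained by probit analysis.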

[6] = target: Sigma non-opioid intracellular receptor 1 (Mus musculus, UniProt O55242); assay: Evaluated for the binding affinity at sigma receptor
Chain of Sigma non-opioid intracellular receptor 1 (O55242 whole entry): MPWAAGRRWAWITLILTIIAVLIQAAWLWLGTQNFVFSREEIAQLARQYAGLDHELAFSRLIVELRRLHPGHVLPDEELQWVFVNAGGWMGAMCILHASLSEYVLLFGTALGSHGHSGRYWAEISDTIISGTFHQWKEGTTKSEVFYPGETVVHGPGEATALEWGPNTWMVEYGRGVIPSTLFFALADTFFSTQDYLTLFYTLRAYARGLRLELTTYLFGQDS

Rattus norvegicus [7] = assay: Tested for in vivo locomotor impairment/sedation in rat rotarod; type: functional
Method in brief: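 Male SD rats, 180-350 g. Trained in six 5-min sessions over 2 days. Rotarod accelerated from 3 to 30 rpm across five sessions. Ten animals per dose. ED50 with 95% confidence intervals obtained by regression analysis.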

Mu-type opioid receptor = Mu-type opioid receptor (Mus musculus, UniProt P42866); assay: Evaluated for the binding affinity at mu receptor
Chain of Mu-type opioid receptor (P42866 whole entry): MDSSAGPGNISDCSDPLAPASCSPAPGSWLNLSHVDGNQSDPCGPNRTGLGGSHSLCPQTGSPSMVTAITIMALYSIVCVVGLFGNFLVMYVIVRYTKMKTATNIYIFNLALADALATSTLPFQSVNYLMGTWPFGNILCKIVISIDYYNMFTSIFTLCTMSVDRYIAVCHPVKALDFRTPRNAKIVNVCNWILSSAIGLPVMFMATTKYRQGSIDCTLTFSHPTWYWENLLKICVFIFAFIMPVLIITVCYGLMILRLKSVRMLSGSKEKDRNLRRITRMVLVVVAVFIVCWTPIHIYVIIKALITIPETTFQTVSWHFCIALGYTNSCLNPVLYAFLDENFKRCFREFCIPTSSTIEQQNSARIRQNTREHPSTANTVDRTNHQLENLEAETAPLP

[8] = target: Delta-type opioid receptor (Mus musculus, UniProt P32300); assay: Evaluated for the binding affinity at delta receptor
Chain of Delta-type opioid receptor (P32300 whole entry): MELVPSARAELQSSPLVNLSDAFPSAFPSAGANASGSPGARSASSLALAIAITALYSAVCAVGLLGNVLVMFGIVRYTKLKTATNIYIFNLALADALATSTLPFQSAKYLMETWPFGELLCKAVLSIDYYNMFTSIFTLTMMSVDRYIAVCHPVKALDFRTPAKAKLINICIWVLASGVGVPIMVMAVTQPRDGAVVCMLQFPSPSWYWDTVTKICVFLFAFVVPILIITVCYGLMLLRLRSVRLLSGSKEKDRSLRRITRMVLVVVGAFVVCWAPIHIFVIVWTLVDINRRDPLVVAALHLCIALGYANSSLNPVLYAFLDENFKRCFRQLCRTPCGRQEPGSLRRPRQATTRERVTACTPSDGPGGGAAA

Rattus norvegicus [9] = assay: Tested for in vivo antinociceptive activity in rat abdominal constriction assay; conditions: Abdomen

Q: For `CCN(C)C[C@@H]1CCCCN1C(=O)Cc1ccc2c(c1)CCCC2=O`, which ED50 (Mus musculus [1]) is on record?
A: 0.18 µmol/kg

Q: What about the Ki [2] of the same compound?
A: 10.3 nM

Q: What about the ED50 (Mus musculus [3]) of the same compound?
A: 1.77 µmol/kg

Q: What about the ED50 (Mus musculus [4]) of the same compound?
A: 2.3 µmol/kg

Q: Which results are given for `O=C1CCCc2ccc(CC(=O)N3CCCC[C@H]3CN3CCCC3)cc21`?
A: ED50 (Mus musculus [1]): ~1 µmol/kg; Ki [2]: 5.61 nM; ED50 (Mus musculus [3]): > 3 µmol/kg

Q: Which ED50 (Mus musculus [1]) does the source give for `O=C(Cc1ccc2c(c1)CCCC2)N1CCCC[C@H]1CN1CCCC1` here?
A: 0.57 µmol/kg

Q: And the Ki [2]?
A: 0.81 nM

Q: What about the ED50 (Mus musculus [3]) of the same compound?
A: 2.67 µmol/kg

Q: With `O=C1CCCCc2cc(CC(=O)N3CCCC[C@H]3CN3CCCC3)ccc21` as the compound, how does the ED50 (Mus musculus [1]) read?
A: > 1.5 µmol/kg

Q: And the Ki [2]?
A: 5.44 nM

Q: And the ED50 (Mus musculus [3])?
A: > 3 µmol/kg

Q: For `C#CCN(C)C[C@@H]1CCCCN1C(=O)Cc1ccc2c(c1)CCCC2=O`, which ED50 (Mus musculus [1]) is on record?
A: 0.16 µmol/kg

Q: What about the Ki [2] of the same compound?
A: 6.24 nM

Q: What about the ED50 (Mus musculus [3]) of the same compound?
A: 5.11 µmol/kg

Q: What about the ED50 (Mus musculus [4]) of the same compound?
A: 4.12 µmol/kg

Q: How did the ED50 (Rattus norvegicus [5]) turn out when `CN(C)C[C@@H]1CCCCN1C(=O)Cc1ccc2c(c1)CCCC2=O` was run?
A: 0.73 µmol/kg

Q: What about the ED50 (Mus musculus [1]) of the same compound?
A: 0.47 µmol/kg

Q: What about the Ki [6] of the same compound?
A: 1210 nM

Q: What about the ED50 (Rattus norvegicus [7]) of the same compound?
A: 26.5 µmol/kg

Q: What about the Ki [2] of the same compound?
A: 47 nM

Q: And the ED50 (Mus musculus [3])?
A: 2.15 µmol/kg

Q: What about the Ki (Mu-type opioid receptor) of the same compound?
A: 6790 nM

Q: And the Ki [8]?
A: > 100 nM

Q: And the ED50 (Mus musculus [4])?
A: 5.1 µmol/kg

Q: Which results are given for `O=C1CCCc2sc(CC(=O)N3CCCC[C@H]3CN3CCCC3)cc21`?
A: ED50 (Mus musculus [1]): 1.41 µmol/kg; Ki [2]: 6.54 nM; ED50 (Mus musculus [3]): 13.5 µmol/kg

Q: With `CN(C[C@@H]1CCCCN1C(=O)Cc1ccc2c(c1)CCCC2=O)C1CC1` as the compound, how does the ED50 (Mus musculus [1]) read?
A: 0.4 µmol/kg

Q: And the Ki [2]?
A: 52.1 nM

Q: And the ED50 (Mus musculus [3])?
A: 7.85 µmol/kg

Q: And the ED50 (Mus musculus [4])?
A: 13.7 µmol/kg

Q: For `CCN(CC)C[C@@H]1CCCCN1C(=O)Cc1ccc2c(c1)CCCC2=O`, which ED50 (Mus musculus [1]) is on record?
A: 1.2 µmol/kg

Q: What about the Ki [2] of the same compound?
A: 80.3 nM

Q: What about the ED50 (Mus musculus [3]) of the same compound?
A: 12.6 µmol/kg

Q: And the ED50 (Mus musculus [4])?
A: 23.7 µmol/kg

Q: How did the ED50 (Mus musculus [1]) turn out when `CN(C[C@@H]1CCCCN1C(=O)Cc1ccc2c(c1)CCCC2=O)C1CCCC1` was run?
A: 0.55 µmol/kg

Q: And the Ki [2]?
A: 20 nM

Q: What about the ED50 (Mus musculus [3]) of the same compound?
A: 6.34 µmol/kg

Q: What about the ED50 (Mus musculus [4]) of the same compound?
A: 10 µmol/kg

Q: How did the ED50 (Mus musculus [1]) turn out when `O=C1CCCc2cc(CC(=O)N3CCCC[C@H]3CN3CCCC3)ccc21` was run?
A: 0.35 µmol/kg

Q: What about the Ki [2] of the same compound?
A: 7.6 nM

Q: And the ED50 (Mus musculus [3])?
A: 0.59 µmol/kg

Q: What does the source list for `CN(C[C@@H]1CCCCN1C(=O)Cc1ccc2c(c1)CCCC2=O)C1CCC1`?
A: ED50 (Mus musculus [1]): 0.34 µmol/kg; Ki [2]: 34.8 nM; ED50 (Mus musculus [3]): 1.45 µmol/kg; ED50 (Mus musculus [4]): 3.32 µmol/kg

Q: Which ED50 (Mus musculus [1]) does the source give for `O=C1CCc2cc(CC(=O)N3CCCC[C@H]3CN3CCCC3)ccc21` here?
A: > 1.5 µmol/kg

Q: What about the Ki [2] of the same compound?
A: 7.93 nM

Q: What about the ED50 (Mus musculus [3]) of the same compound?
A: > 30 µmol/kg

Q: With `O=C(Cc1ccc(C(F)(F)F)cc1)N1CCCC[C@H]1CN1CCCC1` as the compound, how does the ED50 (Rattus norvegicus [5]) read?
A: 0.11 µmol/kg

Q: And the ED50 (Mus musculus [1])?
A: 0.1 µmol/kg

Q: What about the ED50 (Rattus norvegicus [7]) of the same compound?
A: 0.35 µmol/kg

Q: What about the Ki [2] of the same compound?
A: 0.64 nM

Q: And the ED50 (Mus musculus [3])?
A: 0.32 µmol/kg

Q: What about the ED50 (Mus musculus [4]) of the same compound?
A: 0.28 µmol/kg

Q: With `CN1CC[C@]23c4c5ccc(O)c4O[C@H]2[C@@H](O)C=C[C@H]3[C@H]1C5` [MORPHINE] as the compound, how does the ED50 (Mus musculus [1]) read?
A: 1.34 µmol/kg

Q: And the ED50 (Rattus norvegicus [9])?
A: 0.86 µmol/kg

Q: What about the ED50 (Mus musculus [3]) of the same compound?
A: 9.8 µmol/kg

Q: What does the source list for `CN(CC1CC1)C[C@@H]1CCCCN1C(=O)Cc1ccc2c(c1)CCCC2=O`?
A: ED50 (Mus musculus [1]): 1.36 µmol/kg; Ki [2]: 30.4 nM; ED50 (Mus musculus [3]): 16.5 µmol/kg; ED50 (Mus musculus [4]): 16.6 µmol/kg

Q: How did the ED50 (Mus musculus [1]) turn out when `CC(C)N(C)C[C@@H]1CCCCN1C(=O)Cc1ccc2c(c1)CCCC2=O` was run?
A: 0.22 µmol/kg

Q: What about the Ki [2] of the same compound?
A: 4.07 nM

Q: What about the ED50 (Mus musculus [3]) of the same compound?
A: 1.2 µmol/kg

Q: And the ED50 (Mus musculus [4])?
A: 1.02 µmol/kg

Q: Which results are given for `CCCN(C)C[C@@H]1CCCCN1C(=O)Cc1ccc2c(c1)CCCC2=O`?
A: ED50 (Mus musculus [1]): 0.62 µmol/kg; Ki [2]: 22.2 nM; ED50 (Mus musculus [3]): 6.81 µmol/kg; ED50 (Mus musculus [4]): 7.99 µmol/kg

Q: Which ED50 (Mus musculus [1]) does the source give for `C=CCN(C)C[C@@H]1CCCCN1C(=O)Cc1ccc2c(c1)CCCC2=O` here?
A: 0.37 µmol/kg

Q: What about the Ki [2] of the same compound?
A: 19.2 nM

Q: And the ED50 (Mus musculus [3])?
A: 3.42 µmol/kg

Q: And the ED50 (Mus musculus [4])?
A: 8.66 µmol/kg

Q: Which results are given for `CN(C[C@@H]1CCCCN1C(=O)Cc1ccc2c(c1)CCCC2=O)C(C)(C)C`?
A: Ki [2]: > 100 nM; ED50 (Mus musculus [3]): > 30 µmol/kg
